Only some compounds are listed: those with a hit (about 2.1% of all), similar ones and a draw of the others.
GSK3beta inhib = human GSK3beta kinase inhibitors, primary screen, biochemical, cell-free homogeneous, HTS; Glycogen synthase kinase-3 beta (Homo sapiens), P49841; GST-GSK3beta kinase, ADP-Glo luminescence, 60 min; active compounds read low; activity score (negative = inhibition), % at 10 µM; actives 0.038% (n = 300,000);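 active means more than half of replicate wells score below -50%, meaning over 50% inhibition versus plate controls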
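Test system: GST-tagged human GSK3beta kinase, cell-free; evaluation: activity score scaled between in-plate DMSO and GW8510 controls; measured by: ADP-Glo luminescence; incubation: 60 min reaction, RT; benchmarks: DMSO and 20 µM GW8510; reagent: peptide substrate plus 25 µM ATP (final); medium: Tris/MgCl2 kinase buffer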
STK33 inh = inhibitors of purified STK33 kinase, primary screen, biochemical, ADP-Glo luminescence, homogeneous, cell-free; MBP phosphorylation; actives 0.073% (n = 320,000); Serine/threonine-protein kinase 33 (Homo sapiens), Q9BYT3; inhibition, % at 10 µM;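 active means inhibition at or above 25%, using the most active replicate where run in duplicate; inactive means inhibition below 25%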
MEKK2 WT-MEK5 = modulators of MEK5 binding to wildtype MEKK2, primary screen, biochemical, multiplex bead flow cytometry, Alexa488-MEK5; Alexa488-MEK5 binding to MEKK2 WT; actives lie on both sides; binding response (% of control), % at 10 µM; actives 1.1% (n = 290,000); in the data active means binding response below about 67% or above about 130%
GSK3A inh = blockers of GSK3A enzyme activity – biochemical, luminescence, cell-free homogeneous, HTS, primary screen; Glycogen synthase kinase-3 alpha (Homo sapiens), P49840; GSK-3 alpha kinase, ADP-Glo luminescence, 60 min; inhibition, % at 10 µM; actives 0.1% (n = 320,000); AID 2650, 2010;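 active means more than half of replicates show inhibition above 20%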;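 further: GST-tagged GSK-3 alpha with peptide substrate and 25 µM ATP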
MEKK3 PB1 HTS = modulators of MEKK3-MEK5 PB1 binding, primary screen, biochemical, wildtype MEKK3, multiplex bead flow cytometry, Alexa488-MEK5 | bead-based flow cytometry, Alexa488-MEK5 binding to MEKK3; actives lie on both sides; 0 = blocked by unlabeled MEK5, 100 = vehicle | actives 1.4% (n = 290,000) | AID 1529, 2009 | binding response (% of control), % at 10 µM | Mitogen-activated protein kinase kinase kinase 3 (Homo sapiens), Q99759;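 active means binding response more than 3 SD above or below the average of its plate-row segment, actives on both sides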;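 further: Alexa488 bead fluorescence after subtracting the streptavidin-only scavenger bead signal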
MEKK2 mut-MEK5 = MEK5 binding signal on mutant MEKK2 PB1, primary screen, biochemical, multiplex bead flow cytometry, Alexa488-MEK5 | actives 0.35% (n = 290,000) | percent response, % at 10 µM | Alexa488-MEK5 binding to MEKK2 mutant | AID 1530, 2009; in the data active means percent response above about 24%, passing the limit was not always enough
MEKK2wt confirm = modulators of MEK5 binding to wildtype MEKK2, confirmation, biochemical, single concentration, multiplex bead flow cytometry. actives 2.4% (n = 5,900). Alexa488-MEK5 binding to MEKK2 WT; actives lie on both sides. binding response (% of control), % at 10 µM. shares compounds with MEKK3 PB1 HTS; in the data active means binding response below about 16% or above about 210%; inactive means in between
MEKK2mut confirm = mutant MEKK2 PB1-MEK5 binding signal retest – biochemical, single concentration, multiplex bead flow cytometry, confirmation; percent response, % at 10 µM; shares compounds with MEKK3 PB1 HTS; Alexa488-MEK5 binding to MEKK2 mutant; AID 1893, 2009; actives 2% (n = 5,900); in the data active means percent response mostly above about 71%, no sharp cut-off; inactive means mostly below about 38%;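 further: higher means compound restores mutant binding toward wildtype level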
MEKK3 confirm = MEKK3 wild-type PB1 binding to MEK5, inhibitors, confirmation, biochemical, bead multiplex flow cytometry, single concentration, wildtype; shares compounds with MEKK3 PB1 HTS; Alexa488-MEK5 binding to MEKK3; active compounds read low; binding response (% of control), % at 10 µM; actives 1.8% (n = 5,900); AID 1894, 2009;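 active means binding response below 72% of control, or above a set upper limit, though filed actives all read lower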;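 further: lower values mean stronger disruption of MEK5 binding to MEKK3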
Each line names hits and unclear results; the compound was inactive in the other large screens (follow-up assays come after a bar, where shown); [ ] = another dose, or the depositor's remark.

Cn1c(/C=C(\C#N)C(N)=S)ccc1-c1ccc(Br)cc1	MEKK2 WT-MEK5 62.0[inhibitor] (no result: GSK3beta inhib, STK33 inh, GSK3A inh) | MEKK2wt confirm inactive | MEKK2mut confirm inactive | MEKK3 confirm inactive
CCN1CCN(CCCNC(=O)C2CCN(c3nnc(-n4cccc4)s3)CC2)CC1	none
Cn1c(Cl)c(/C=N/OC(=O)c2ccc(Cl)cc2)c2ccccc21	none
C=CCS/C(N)=N\N=C\c1c(O)ccc2ccccc12	MEKK3 PB1 HTS 139 | MEKK2wt confirm inactive | MEKK2mut confirm inactive | MEKK3 confirm inactive
Oc1ccc2ccccc2c1N=Nc1ccccc1F	none
CCCCc1nc2sc3c(SCCN(C)C)ncnc3c2c2c1CCC2	MEKK2 WT-MEK5 152 | MEKK2wt confirm inactive | MEKK2mut confirm inactive | MEKK3 confirm inactive
Cc1onc(-c2c(F)cccc2Cl)c1C(=O)OCC(=O)NC1CC1	MEKK3 PB1 HTS 70.0[inhibitor] | MEKK2wt confirm inactive | MEKK2mut confirm inactive | MEKK3 confirm inactive
Cc1cc(C(=O)NNC(=S)NCc2ccccc2)cs1	none
Fc1ccc(NC(=S)NCc2cccnc2)cc1	MEKK3 PB1 HTS 47.0[inhibitor] | MEKK2wt confirm inactive | MEKK2mut confirm inactive | MEKK3 confirm inactive
COc1ccccc1NS(=O)(=O)c1cccc(NC(=O)Nc2ccccc2)c1	none
Clc1cccc(N/N=C(\Cc2nc3ccccc3[nH]2)c2ccccc2)c1	MEKK2 WT-MEK5 138, MEKK3 PB1 HTS 138 (no result: STK33 inh, GSK3A inh) | MEKK2wt confirm inactive | MEKK2mut confirm inactive | MEKK3 confirm inactive
CCOC(=O)CC(NS(=O)(=O)c1ccc(OC)c(OC)c1)c1cccc([N+](=O)[O-])c1 (stereo not given)	none
COc1ccc(NC(=O)C2CC(=O)N(CCc3ccc(Cl)cc3)C2)cc1 (stereo not given)	none
CCOC(=O)N1CCN(C(=O)c2oc3ccc(S(=O)(=O)N4CCCCC4)cc3c2C)CC1	none
CC1(C)NC(=O)N(CCOc2ccc([N+](=O)[O-])cc2)C1=O	MEKK3 PB1 HTS 42[inhibitor] | MEKK2wt confirm inactive | MEKK2mut confirm inactive | MEKK3 confirm inactive
O=[N+]([O-])c1cc([N+](=O)[O-])c(Oc2c(F)cc(F)cc2F)cc1NN1CCCCC1	none
Nc1ccccc1NC(=O)c1ccccc1N	MEKK2 WT-MEK5 3.0[inhibitor], MEKK3 PB1 HTS 3.0[inhibitor] | MEKK2wt confirm inactive | MEKK2mut confirm inactive | MEKK3 confirm inactive
COc1ccc2c(c1)c(/C=N/Nc1nc3ccccc3[nH]1)c(C)n2C	MEKK2 WT-MEK5 164.0, MEKK2 mut-MEK5 51.0 | MEKK2wt confirm inactive | MEKK2mut confirm inactive | MEKK3 confirm inactive
COc1ccc(NC(=O)CCSc2ccc(C)cc2)cc1S(=O)(=O)Nc1ccccc1Cl	none
Cc1ccc(C)c(N2CCN(c3cnn(-c4nc5ccccc5s4)c(=O)c3Cl)CC2)c1	MEKK3 PB1 HTS 143 | MEKK2wt confirm inactive | MEKK2mut confirm inactive | MEKK3 confirm inactive

Screening data: PubChem, several laboratories
